# Source: ChEMBL document CHEMBL1129329, “Structure-activity studies of 6-substituted decahydroisoquinoline-3-carboxylic acid AMPA receptor antagonists. 2. Effects of distal acid bioisosteric substitution, absolute stereochemical preferences, and in vivo activity” (J Med Chem, 1996)
# Tests used:
# [1] = molecular target: T1, Glutamate receptor ionotropic, AMPA (Rattus norvegicus, UniProt P19490+P19491+P19492+P19493); assay: (§1) Binding affinity against Ionotropic glutamate receptor AMPA using [3H]AMPA 19755 radioligand; type: protein-complex assay
# [2] = molecular target: Glutamate receptor ionotropic, kainate; assay: Binding affinity against Ionotropic glutamate receptor kainate using [3H]-Kainic acid 19755 radioligand; type: protein-complex assay
# How it was run: (§2)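 Displacement of radioligand binding in rat cortical tissue: [3H]AMPA for AMPA sites, [3H]kainic acid for kainate sites. Assays run in triplicate unless otherwise indicated; some IC50 values come from a single assay.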
# Glutamate NMDA receptor [3] = assay: Affinity of [3H]-CGS- 19755 radioligand to rat N-methyl-D-aspartate (NMDA) receptor; type: protein-complex assay
# Glutamate NMDA receptor [4] = assay: Compound was tested for NMDA receptor antagonistic activity by measuring its ability to inhibit depolarizations induced by 40 uM NMDA in rat cortical slice preparation.; type: functional
# [5] = molecular target: Glutamate receptor ionotropic, kainate; assay: Compound was tested for Ionotropic glutamate receptor kainate antagonistic activity by measuring its ability to inhibit depolarizations induced by 10 uM kainic acid in rat cortical slice preparation.; type: functional
# [6] = molecular target: T1, Glutamate receptor ionotropic, AMPA; assay: Compound was tested for Ionotropic glutamate receptor AMPA antagonistic activity by measuring its ability to inhibit depolarizations induced by 40 uM AMPA in rat cortical slice preparation.; type: functional
# [7] = molecular target: Glutamate receptor ionotropic, kainate; assay: Antagonism at Ionotropic glutamate receptor kainate by inhibition of depolarizations induced by 10 uM kainic acid in rat cortical slice preparation.; type: functional
# [8] = molecular target: T1, Glutamate receptor ionotropic, AMPA; assay: Antagonism at AMPA receptor by inhibition of depolarizations induced by 40 uM AMPA in rat cortical slice preparation.; type: functional
# Glutamate NMDA receptor [9] = assay: Antagonism at NMDA receptor by inhibition of depolarizations induced by 40 uM NMDA in rat cortical slice preparation.; type: functional
# Mus musculus [10] = assay: Effective dose to block ATPA-induced muscle rigidity in mice at a dose of 30 mg/kg administered intraperitoneally; details: ip
# Mus musculus [11] = assay: (§3) Effective dose to produce neurological impairments in mice using the horizontal screen assay, administered intraperitoneally; type: functional; details: ip
# How it was run: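 Mice dosed ip 30 min beforehand are placed on a horizontal screen, which is then turned upside down. Unimpaired mice climb back to the top within 2 min.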
# Mus musculus [12] = assay: Effective dose to block maximal electroshock-induced convulsions in mice, administered intraperitoneally; type: functional; details: ip
# Mus musculus [13] = assay: Effective dose to block ATPA-induced muscle rigidity in mice at a dose of 30mg/kg, administered intravenously; type: functional; details: iv
# How it was run: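 Mice given test agent ip 30 min before iv challenge with ATPA (30 mg/kg), a systemic AMPA agonist that produces characteristic muscle rigidity.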
# Mus musculus [14] = assay: Effective dose to block lethality induced by 200 mg/kg ip dose of NMDA; type: functional; details: route intraperitoneal
# How it was run: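 Mice dosed ip 30 min before a 200 mg/kg ip NMDA challenge; protection from lethality recorded and ED50 (mg/kg, ip) derived.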
# Mus musculus [15] = assay: as §3; type: functional; details: ip; remark: listed apart in the source
# How it was run: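 Mice dosed intraperitoneally 30 min before testing were placed on a horizontal screen, which was then turned upside down. Unimpaired mice climb back to the top within 2 min; failure indicates neurological impairment. This was done before MES testing.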
# [16] = molecular target: Glutamate NMDA receptor (Rattus norvegicus) (UniProt P35439+Q00959+Q00960+Q00961+Q62645+Q8VHN2+Q9R1M7); assay: Compound was tested for NMDA receptor antagonistic activity by measuring its ability to inhibit depolarizations induced by 40 uM NMDA in rat cortical slice preparation at 100 uM; type: functional
# [17] = molecular target: T1, Glutamate receptor ionotropic, AMPA; assay: Compound was tested for AMPA receptor antagonistic activity by measuring its ability to inhibit depolarizations induced by 10 uM quisqualic acid in rat cortical slice preparation.; type: functional
# [18] = molecular target: T2, Glutamate receptor ionotropic, AMPA (Rattus norvegicus) (UniProt P19491+P19492+P19493+P19490); assay: as §1; type: protein-complex assay; details: concentration not given here; how it was run: as §2
# [19] = molecular target: T2, Glutamate receptor ionotropic, AMPA (Rattus norvegicus); assay: Compound was tested for AMPA receptor antagonistic activity by measuring its ability to inhibit depolarizations induced by 40 uM AMPA in rat cortical slice preparation at 100 uM; type: functional
# Mus musculus [20] = assay: Minimum effective dose to block the lethality induced by 200 mg/kg ip dose of NMDA; type: functional; details: route intraperitoneal
# How it was run: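 Mice dosed ip 30 min before a 200 mg/kg ip NMDA challenge. Minimum effective dose is the lowest dose giving greater than 50% protection from lethality among all mice tested.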
# [21] = molecular target: Glutamate receptor ionotropic, AMPA (Rattus norvegicus, UniProt P19491+P19492+P19493+P19490); assay: Compound was tested for AMPA receptor antagonistic activity by measuring its ability to inhibit depolarizations induced by 40 uM AMPA in rat cortical slice preparation; agonist; type: functional
# Sequence of Glutamate receptor ionotropic, AMPA (Rattus norvegicus, UniProt P19491+P19492+P19493+P19490) (P19491 whole entry): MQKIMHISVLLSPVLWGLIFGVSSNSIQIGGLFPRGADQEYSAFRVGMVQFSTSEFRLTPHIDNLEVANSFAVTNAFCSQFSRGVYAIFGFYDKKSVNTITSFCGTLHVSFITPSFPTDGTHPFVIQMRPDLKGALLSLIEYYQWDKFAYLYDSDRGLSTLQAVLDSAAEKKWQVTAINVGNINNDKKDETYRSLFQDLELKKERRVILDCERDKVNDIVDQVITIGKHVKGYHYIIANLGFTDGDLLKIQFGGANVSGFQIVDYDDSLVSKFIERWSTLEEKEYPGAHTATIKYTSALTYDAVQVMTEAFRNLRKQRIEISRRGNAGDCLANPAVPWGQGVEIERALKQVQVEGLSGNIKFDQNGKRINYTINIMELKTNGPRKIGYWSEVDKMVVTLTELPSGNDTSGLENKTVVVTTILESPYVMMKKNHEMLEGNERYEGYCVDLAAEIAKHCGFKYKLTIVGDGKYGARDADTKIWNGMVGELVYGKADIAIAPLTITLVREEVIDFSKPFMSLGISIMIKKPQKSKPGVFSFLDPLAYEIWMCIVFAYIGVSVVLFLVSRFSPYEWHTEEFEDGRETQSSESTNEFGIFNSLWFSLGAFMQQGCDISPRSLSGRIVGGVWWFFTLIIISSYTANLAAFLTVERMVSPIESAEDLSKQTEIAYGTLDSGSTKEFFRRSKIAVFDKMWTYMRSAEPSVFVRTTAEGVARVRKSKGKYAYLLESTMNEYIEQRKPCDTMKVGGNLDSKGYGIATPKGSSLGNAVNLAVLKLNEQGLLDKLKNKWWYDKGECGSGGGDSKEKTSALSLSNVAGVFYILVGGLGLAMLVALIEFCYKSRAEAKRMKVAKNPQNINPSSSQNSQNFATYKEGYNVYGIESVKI
# Sequence of Glutamate receptor ionotropic, AMPA (Rattus norvegicus, UniProt P19491+P19492+P19493+P19490) (P19492 whole entry): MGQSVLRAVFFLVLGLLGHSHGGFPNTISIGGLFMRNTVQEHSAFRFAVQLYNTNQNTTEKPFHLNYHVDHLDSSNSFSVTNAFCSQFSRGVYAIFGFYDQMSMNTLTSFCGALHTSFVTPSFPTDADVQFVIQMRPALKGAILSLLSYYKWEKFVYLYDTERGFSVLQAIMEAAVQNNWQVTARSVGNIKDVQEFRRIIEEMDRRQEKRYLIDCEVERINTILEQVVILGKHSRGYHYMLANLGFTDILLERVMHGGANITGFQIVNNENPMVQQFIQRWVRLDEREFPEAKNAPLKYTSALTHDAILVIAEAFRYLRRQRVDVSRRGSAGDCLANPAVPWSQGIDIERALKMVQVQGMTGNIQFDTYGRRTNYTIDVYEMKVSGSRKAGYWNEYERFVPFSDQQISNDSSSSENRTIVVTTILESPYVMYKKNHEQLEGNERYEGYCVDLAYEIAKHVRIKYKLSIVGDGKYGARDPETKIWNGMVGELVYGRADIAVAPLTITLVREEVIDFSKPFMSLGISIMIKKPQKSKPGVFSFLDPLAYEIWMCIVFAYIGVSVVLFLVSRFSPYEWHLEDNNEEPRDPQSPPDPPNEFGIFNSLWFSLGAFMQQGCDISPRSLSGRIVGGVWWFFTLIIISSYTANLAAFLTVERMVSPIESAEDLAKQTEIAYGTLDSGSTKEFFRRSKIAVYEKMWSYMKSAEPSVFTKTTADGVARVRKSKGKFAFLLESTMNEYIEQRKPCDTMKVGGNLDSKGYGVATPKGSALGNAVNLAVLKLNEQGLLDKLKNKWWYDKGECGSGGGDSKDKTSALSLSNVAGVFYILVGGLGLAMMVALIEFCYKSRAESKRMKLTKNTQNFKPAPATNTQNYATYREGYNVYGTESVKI
# Sequence of Glutamate receptor ionotropic, AMPA (Rattus norvegicus, UniProt P19491+P19492+P19493+P19490) (P19493 whole entry): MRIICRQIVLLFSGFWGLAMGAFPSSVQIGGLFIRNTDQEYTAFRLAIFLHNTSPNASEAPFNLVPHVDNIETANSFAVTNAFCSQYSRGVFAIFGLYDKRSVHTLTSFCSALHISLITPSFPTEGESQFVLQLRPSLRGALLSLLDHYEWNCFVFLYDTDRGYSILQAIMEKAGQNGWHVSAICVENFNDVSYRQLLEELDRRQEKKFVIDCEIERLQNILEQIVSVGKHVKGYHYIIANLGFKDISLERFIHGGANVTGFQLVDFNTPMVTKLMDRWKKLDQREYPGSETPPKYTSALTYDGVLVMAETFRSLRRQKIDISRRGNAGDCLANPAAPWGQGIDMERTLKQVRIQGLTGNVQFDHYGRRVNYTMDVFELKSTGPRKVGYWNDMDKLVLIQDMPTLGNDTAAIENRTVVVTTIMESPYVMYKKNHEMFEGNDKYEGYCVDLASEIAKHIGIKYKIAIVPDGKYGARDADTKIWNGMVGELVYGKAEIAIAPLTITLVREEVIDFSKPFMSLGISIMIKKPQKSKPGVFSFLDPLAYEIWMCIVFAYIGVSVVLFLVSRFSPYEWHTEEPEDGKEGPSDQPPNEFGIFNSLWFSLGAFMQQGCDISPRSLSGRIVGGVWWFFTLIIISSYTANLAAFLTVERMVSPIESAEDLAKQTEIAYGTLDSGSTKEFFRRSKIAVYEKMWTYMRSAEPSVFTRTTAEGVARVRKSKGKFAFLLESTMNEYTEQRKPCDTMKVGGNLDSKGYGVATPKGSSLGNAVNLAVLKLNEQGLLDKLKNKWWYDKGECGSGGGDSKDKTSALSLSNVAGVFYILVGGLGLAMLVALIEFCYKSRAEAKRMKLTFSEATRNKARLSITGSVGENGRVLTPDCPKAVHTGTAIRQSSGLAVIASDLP
# Sequence of Glutamate receptor ionotropic, AMPA (Rattus norvegicus, UniProt P19491+P19492+P19493+P19490) (P19490 whole entry): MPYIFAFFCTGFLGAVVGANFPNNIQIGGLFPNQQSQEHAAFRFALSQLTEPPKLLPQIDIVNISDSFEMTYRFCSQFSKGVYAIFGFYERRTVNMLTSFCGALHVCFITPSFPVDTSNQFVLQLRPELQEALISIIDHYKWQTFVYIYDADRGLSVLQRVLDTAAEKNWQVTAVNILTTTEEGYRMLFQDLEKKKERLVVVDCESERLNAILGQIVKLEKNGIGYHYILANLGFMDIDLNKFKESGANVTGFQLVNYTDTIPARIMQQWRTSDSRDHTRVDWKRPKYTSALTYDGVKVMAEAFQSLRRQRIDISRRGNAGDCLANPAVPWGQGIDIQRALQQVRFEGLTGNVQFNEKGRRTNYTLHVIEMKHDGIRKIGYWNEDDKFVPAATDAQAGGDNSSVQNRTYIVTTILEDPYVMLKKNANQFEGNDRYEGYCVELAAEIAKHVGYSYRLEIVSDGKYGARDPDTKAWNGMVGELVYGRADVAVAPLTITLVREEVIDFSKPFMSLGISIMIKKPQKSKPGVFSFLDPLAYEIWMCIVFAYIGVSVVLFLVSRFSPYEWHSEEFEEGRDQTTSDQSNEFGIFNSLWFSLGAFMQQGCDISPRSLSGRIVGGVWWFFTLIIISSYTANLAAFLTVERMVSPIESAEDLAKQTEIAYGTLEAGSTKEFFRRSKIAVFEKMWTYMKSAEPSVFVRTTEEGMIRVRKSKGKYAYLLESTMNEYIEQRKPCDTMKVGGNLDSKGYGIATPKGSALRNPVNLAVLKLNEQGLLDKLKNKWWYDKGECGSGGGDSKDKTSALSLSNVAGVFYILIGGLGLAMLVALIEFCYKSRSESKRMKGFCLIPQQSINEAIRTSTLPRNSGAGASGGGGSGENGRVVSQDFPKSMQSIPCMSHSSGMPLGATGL
SMILES,IC50 [1] [µM],IC50 [2] [µM],IC50 (Glutamate NMDA receptor [3]) [µM],IC50 [7] [µM],IC50 [8] [µM],IC50 (Glutamate NMDA receptor [9]) [µM],also measured
O=C(O)[C@@H]1C[C@H]2C[C@@H](CS(=O)(=O)c3nnc[nH]3)CC[C@H]2CN1 (stereo in doubt; (-)36),0.6,> 100,> 100,,,,
O=C(O)[C@H]1C[C@@H]2C[C@H](CSc3nn[nH]n3)CC[C@@H]2CN1,22.1,> 100,> 10,,,,IC50 (Glutamate NMDA receptor [4]): > 100 µM; IC50 [5]: > 31.6 µM; IC50 [6]: 19.8 µM
O=C(O)[C@@H]1C[C@H]2C[C@H](CSc3nn[nH]n3)CC[C@H]2CN1 (stereo in doubt; (+/-)28),4.9,37.3,47.9,,,,IC50 (Glutamate NMDA receptor [4]): > 100 µM; IC50 [6]: 6.1 µM
O=C(O)[C@@H]1C[C@H]2C[C@H](CCc3cc(O)no3)CC[C@H]2CN1,> 100,> 100,> 100,,,,ED50 (Mus musculus [10]): 8.8 mg/kg; ED50 (Mus musculus [11]): > 100 mg/kg; ED50 (Mus musculus [12]): 31.1 mg/kg
O=C(O)[C@@H]1C[C@H]2C[C@@H](c3nnn[nH]3)CC[C@H]2CN1,,,,,,,ED50 (Mus musculus [13]): 44.5 mg/kg; ED50 (Mus musculus [14]): 19.4 mg/kg; ED50 (Mus musculus [12]): 24.1 mg/kg
O=C(O)[C@@H]1C[C@H]2C[C@@H](CCCc3nnn[nH]3)CC[C@H]2CN1,,,,,,,ED50 (Mus musculus [10]): > 100 mg/kg; ED50 (Mus musculus [15]): > 100 mg/kg; ED50 (Mus musculus [12]): > 100 mg/kg
O=C(O)[C@H]1C[C@@H]2C[C@H](CS(=O)(=O)c3nc[nH]n3)CC[C@@H]2CN1,23.6,> 100,60.9,,,,
O=C(O)[C@@H]1C[C@H]2C[C@@H](CCc3nn[nH]n3)CC[C@H]2CN1 (racemic) [TEZAMPANEL ANHYDROUS],,,,,,,ED50 (Mus musculus [10]): 3.6 mg/kg; ED50 (Mus musculus [15]): 19.6 mg/kg; ED50 (Mus musculus [12]): 9 mg/kg
O=C(O)[C@@H]1C[C@H]2C[C@H](CSc3nn[nH]n3)CC[C@H]2CN1 (stereo in doubt; (-)28),70.5,> 100,29.8,,,,IC50 (Glutamate NMDA receptor [4]): 62.2 µM; IC50 [5]: > 100 µM; IC50 [6]: > 100 µM
O=C(O)[C@@H]1C[C@H]2C[C@@H](CCc3nn[nH]n3)CC[C@H]2CN1,,,,,,,inhibition [16]: 60%
O=C(O)[C@@H]1C[C@H]2C[C@@H](CS(=O)(=O)c3nnc[nH]3)CC[C@H]2CN1 (stereo in doubt; 36),1.7,,,10,2.16,> 100,ED50 (Mus musculus [15]): 25.2 mg/kg; ED50 (Mus musculus [12]): 9.5 mg/kg
O=C(O)[C@@H]1C[C@H]2C[C@@H](CSc3nn[nH]n3)CC[C@H]2CN1 (racemic),0.9,30.1,29.4,,,,IC50 (Glutamate NMDA receptor [4]): > 100 µM; IC50 [6]: 19.8 µM
O=C(O)CC[C@@H]1CC[C@H]2CN[C@H](C(=O)O)C[C@H]2C1,> 100,> 100,> 100,> 100,> 100,> 100,
O=C(O)CC[C@H]1CC[C@H]2CN[C@H](C(=O)O)C[C@H]2C1,27.8,> 100,43.9,> 100,,57,ED50 (Mus musculus [10]): > 100 mg/kg; ED50 (Mus musculus [15]): > 100 mg/kg; IC50 [17]: 42 µM; ED50 (Mus musculus [12]): > 100 mg/kg
O=C(O)[C@@H]1C[C@H]2C[C@@H](CSc3nc[nH]n3)CC[C@H]2CN1,> 10,> 10,> 10,,,,IC50 (Glutamate NMDA receptor [4]): > 100 µM; IC50 [5]: > 100 µM; IC50 [6]: 68.8 µM
O=C(O)[C@H]1C[C@@H]2C[C@@H](CSc3nn[nH]n3)CC[C@@H]2CN1,17.8,27.9,> 100,,,,IC50 (Glutamate NMDA receptor [4]): > 100 µM; IC50 [5]: 29.1 µM; IC50 [6]: 9 µM
O=C(O)[C@@H]1C[C@H]2C[C@@H](CCS(=O)(=O)O)CC[C@H]2CN1,11.6,> 100,61.8,100,31.4,> 100,
O=C(O)[C@@H]1C[C@H]2C[C@@H](Cn3nnc(S)n3)CC[C@H]2CN1 (racemic),,> 100,> 10,> 100,,> 100,inhibition [18]: 57.9%; inhibition [19]: 55%
O=C(O)[C@@H]1C[C@H]2C[C@H](CCS(=O)(=O)O)CC[C@H]2CN1,> 100,> 100,> 100,> 100,> 100,> 100,
O=C(O)[C@@H]1C[C@H]2C[C@@H](CSc3nn[nH]n3)CC[C@H]2CN1,0.6,15.7,18.1,,,,ED50 (Mus musculus [10]): 8.1 mg/kg; IC50 (Glutamate NMDA receptor [4]): 22.9 µM; ED50 (Mus musculus [11]): 20.1 mg/kg; IC50 [5]: > 31.6 µM; IC50 [6]: 1.4 µM; ED50 (Mus musculus [12]): 8.5 mg/kg
O=C(O)[C@@H]1C[C@H]2C[C@@H](CNc3nn[nH]n3)CC[C@H]2CN1 (racemic),> 100,> 100,> 100,> 100,> 100,> 100,
O=C(O)[C@@H]1C[C@H]2C[C@@H](OCc3nn[nH]n3)CC[C@H]2CN1,,,,,,,ED50 (Mus musculus [10]): 30.6 mg/kg; ED50 (Mus musculus [20]): 80 mg/kg; ED50 (Mus musculus [15]): 21 mg/kg; ED50 (Mus musculus [12]): 24.7 mg/kg
O=C(O)[C@@H]1C[C@H]2C[C@@H](Cn3nnnc3S)CC[C@H]2CN1 (racemic),12.9,16.7,> 10,,,,IC50 [21]: Agonist

# More lines, main results first:
IC50 [1] [µM],IC50 [2] [µM],IC50 (Glutamate NMDA receptor [3]) [µM],IC50 [7] [µM],IC50 [8] [µM],IC50 (Glutamate NMDA receptor [9]) [µM],SMILES,also measured
72.6,> 100,> 100,71,19,84,O=C(CC[C@H]1CC[C@H]2CN[C@H](C(=O)O)C[C@H]2C1)Nc1nn[nH]n1,
14,28.1,12.1,,1.8,,O=C(O)[C@@H]1C[C@H]2C[C@@H](CCc3nn[nH]n3)CC[C@H]2CN1 [TEZAMPANEL ANHYDROUS],
,,76.9,,,,O=C(O)[C@@H]1C[C@H]2C[C@H](CCc3nnn[nH]3)CC[C@H]2CN1 (stereo in doubt; (-)49),
> 100,> 100,> 100,> 100,> 100,> 100,CCOC(=O)[C@@H]1C[C@H]2C[C@@H](CCC(=O)NS(C)(=O)=O)CC[C@H]2CN1C(=O)OC,
,,> 100,,,> 100,CCOC(=O)[C@@H]1C[C@H]2C[C@@H](CCc3cc(OC)no3)CC[C@H]2CN1C(=O)OC,
> 10,,> 10,> 100,> 100,> 100,O=C(O)[C@@H]1C[C@H]2C[C@H](CCP(=O)(O)O)CC[C@H]2CN1,
> 100,> 100,,> 100,> 100,,O=C(O)[C@H]1C[C@@H]2C[C@H](CCc3nnn[nH]3)CC[C@@H]2CN1,
> 100,> 100,> 100,> 100,> 100,> 100,CCOC(=O)[C@@H]1C[C@H]2C[C@@H](CCC(=O)NS(=O)(=O)c3ccccc3)CC[C@H]2CN1C(=O)OC,
> 100,,> 100,> 100,> 100,> 100,CCOC(=O)[C@@H]1C[C@H]2C[C@@H](CCP(=O)(OCC)OCC)CC[C@H]2CN1C(=O)OC,
31.5,87,,28.9,21.9,,O=C(O)[C@@H]1C[C@H]2C[C@H](CCc3nnn[nH]3)CC[C@H]2CN1 (stereo in doubt; (+)49),
